Measurements from ChEMBL document CHEMBL4196133, “NF-κB and Angiogenesis Inhibitors from the Aerial Parts of Chresta martii” (J Nat Prod, 2018).
The source made the active and inactive calls. The rule behind the calls is not given here.

What was measured:
[1] = Inhibition of TNFalpha-stimulated NF-kappaB (unknown origin) expressed in HEK293 cells incubated for 30 mins followed by TNFalpha stimulation for 4 hrs by luciferase reporter gene based luminescence assay; format: cell-based; conditions: Homo sapiens
HUVEC [2] = experiment: Antiangiogenic activity in HUVEC assessed as decrease in VEGF-induced extremities at 1 ug/ml after 3 days; format: functional, cell-based; conditions: Homo sapiens
How it was run: (§1)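 HUVECs seeded on Cytodex 3 beads (400 cells/bead, 4 h at 37 °C with shaking, then 24 h), embedded in fibrin gel (fibrinogen 2.5 mg/mL, aprotinin 0.15 U/mL, thrombin) with VEGF; EGM-2 with VEGF 5 ng/mL, NHDF overlaid. Compound added after 1 h, medium renewed at 24 h then every 48 h. Imaged at 4× day 4; sprout network quantified by Angiogenesis Analyzer; ≥18 spheres, mean ± SEM, one-way ANOVA/Dunnett.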

HUVEC [3] = experiment: Antiangiogenic activity in HUVEC assessed as decrease in VEGF-induced number of total capillary length at 1 ug/ml after 3 days; format: functional, cell-based; conditions: Homo sapiens; how it was run: as §1
HUVEC [4] = experiment: Antiangiogenic activity in HUVEC assessed as decrease in VEGF-induced anchorage junctions at 1 ug/ml after 3 days; format: functional, cell-based; conditions: Homo sapiens; how it was run: as §1
HUVEC [5] = experiment: Antiangiogenic activity in HUVEC assessed as decrease in VEGF-induced segments at 1 ug/ml after 3 days; format: functional, cell-based; conditions: Homo sapiens; how it was run: as §1
HUVEC [6] = experiment: Cytotoxicity against HUVEC at 1 ug/ml after 24 hrs by MTT assay; format: cell-based; conditions: human
How it was run: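 HUVECs (1.0 × 10^4/well) in EBM2 with 0.5% FBS, settled overnight at 37 °C, 5% CO2; compound at 1 μg/mL for 24 h. MTT added for 4 h at 37 °C, formazan dissolved in DMSO, absorbance read at 595 nm.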

SMILES	IC50 [1]	Activity (HUVEC [2])	Activity (HUVEC [3])	Activity (HUVEC [4])	Activity (HUVEC [5])	Activity (HUVEC [6])
CC(=O)OCC1=C2/C(=C/[C@]3(C)CC[C@@](O)(O3)[C@](C)(O)C[C@@H]2O)OC1=O	0.7 µM	Active	Active	Active	Active	Non-Toxic
C=C1C(=O)O[C@H]2[C@@H]1CC/C(C)=C\CC[C@@]1(C)O[C@@H]21	0.7 µM	–	–	–	–	–
COc1ccc(-c2cc(=O)c3c(O)cc(O)cc3o2)cc1OC	–	–	–	–	–	Non-Toxic
CC(=O)OCC1=C2[C@@H](O)C[C@@](C)(OC(C)=O)C(=O)CC[C@@]3(C)O[C@H]3[C@H]2OC1=O	7.8 µM	–	–	–	–	Non-Toxic
CC(=O)O[C@@H]1C[C@@](C)(OC(C)=O)C(=O)CC[C@@]2(C)O[C@@H]2C2OC(=O)C(CO)=C21 (some centres not stated)	2.4 µM	Active	Active	Active	Active	Non-Toxic
CC(=O)OCC1=C2/C(=C/[C@]3(C)CC[C@@](O)(O3)[C@@](C)(O)C[C@H]2OC(C)=O)OC1=O	1.8 µM	Active	Active	Active	Active	Non-Toxic
CC(=O)OCC1=C2[C@@H](OC(C)=O)C[C@@](C)(OC(C)=O)C(=O)CC[C@@]3(C)O[C@H]3[C@H]2OC1=O	6.5 µM	Active	Active	Active	Active	Non-Toxic
C[C@@]12/C=C3\OC(=O)C(CO)=C3[C@@H](O)C[C@@](C)(O)[C@@](O)(CC1)O2	2.2 µM	Active	Active	Active	Active	Non-Toxic
CC(=O)OCC1=C2[C@@H](OC(C)=O)C[C@@](C)(OC(C)=O)[C@@]3(O)CC[C@@](C)(O)[C@H](OC(C)=O)[C@@]23OC1=O	13.6 µM	–	–	–	–	–
CCC(=O)O[C@H]1C[C@@](C)(OC(C)=O)C(=O)CC[C@@]2(C)O[C@H]2[C@H]2OC(=O)C(COC(C)=O)=C12	5.1 µM	–	–	–	–	Non-Toxic
